# Where a SMILES comes first, the peptide text is derived from it. The star is where a group is joined. hSer(lactone) = O=C1OCC[C@@H]1N*
# Key:
# [1] = test system: Staphylococcus aureus; format: cell-based; conditions: S. aureus; LB at pH 3.7–8.7
# [2] = test system: Staphylococcus aureus strain; format: cell-based; conditions: aqueous peptide solution (10 μg/mL) heated at 100°C for 60 min, cooled 30 min
# [3] = Degradation assay with resting cell suspensions; format: in vitro ADME; conditions: resting cell suspension of Staphylococcus aureus ATCC 25923, pH 7
# In short: (§1)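 Resting-cell peptidase assay. Mid-exponential cultures (OD600 = 0.5) were pelleted at 10,000 g, 15 min, 4°C, washed twice and resuspended 20-fold concentrated in 10 mmol/L phosphate buffer, pH 7.0. Test peptide solution (400 μg/mL) was mixed 1:1 with cells (final 10^8 CFU/mL) and incubated at 37°C, sampled at 30 and 60 min (also 4 h for L. plantarum). Read-out was RP-HPLC peptide remaining versus a no-bacteria control; fragments were identified by LC-MS/MS.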
# [4] = Degradation assay with resting cell suspensions; format: in vitro ADME, Lactobacillus plantarum subsp. plantarum; conditions: pH 7
# In short: as §1
# [5] = test system: five pathogenic bacterial strains, including three Gram‐positive and two Gram‐negative strains; test: Antimicrobial assay; format: cell-based; conditions: read-out: MIC against all pathogenic bacterial strains tested
# In short: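 Broth microdilution MIC of a recombinant test peptide (RP-HPLC purified, >95%). E. coli ATCC 12014, S. aureus ATCC 25923, P. acnes ATCC 6919, P. gingivalis ATCC 33277 and S. mutans ATCC 25175 were grown overnight at 37°C in LB or BHI and diluted in the same medium. Serial peptide dilutions were mixed 1:1 with bacteria (final 5 × 10^4 CFU/mL) and incubated 37°C, 24 h. Ampicillin and magainin-2 were positive controls. Three independent repeats, mean ± SD.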
MIC [5],SMILES,MIC within the limits of pH (3.7–8.7) solutions [1],MIC against S. aureus strain under the conditions of heat treatment [2],"metabolised at 1 h, 200 μg/mL [3]","metabolised at 1 h, 200 μg/mL [4]"
–,CC[C@H](C)[C@H](NC(=O)[C@H](Cc1c[nH]c2ccccc12)NC(=O)[C@H](CCC(=O)O)NC(=O)[C@H](CCCCN)NC(=O)[C@@H](NC(=O)[C@H](CCCCN)NC(=O)[C@@H](N)CC(N)=O)C(C)C)C(=O)N[C@@H](CCCCN)C(=O)N[C@@H](Cc1ccc(O)cc1)C(=O)N[C@@H](CC(C)C)C(=O)N[C@@H](CCCCN)C(=O)N[C@@H](CO)C(=O)N[C@@H](CC(C)C)C(=O)N[C@@H](Cc1ccccc1)C(=O)N[C@@H](CO)C(=O)N[C@H]1CCOC1=O [LPcin‐YK3] (H-NKVKEWIKYLKSLFS-{hSer(lactone)}),0.62 μg/mL,0.62 µg/mL,10.8%,~79.3%
5 to 7.5 µg/mL,"CC1(C)S[C@@H]2[C@H](NC(=O)[C@H](N)c3ccccc3)C(=O)N2[C@H]1C(=O)O [Ampicillin, ampicillin]",–,–,–,–
